# Experiment: Toxicity liver stage against HepG2, at 10uM
# Assay type: cell-based
# Set-up: test concentration 10 uM, cell line HepG2-A16-CD81EGFP
# Conditions: human, HepG2-A16-CD81EGFP cells; read-out: INHIBITION
# Method in brief: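 Uninfected HepG2-A16-CD81EGFP cells, 3 × 10^3 per well, 1536-well, plated on prespotted compound at 10 μM final, parasite-free screening media added to match infected plates; puromycin 10 μM positive, DMSO 0.5% negative; run in parallel with 48 h PbLuc assay at 37 °C, 5% CO2; viability by CellTiter-Glo luminescence, normalized to controls.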
row,SMILES,cytotoxicity at 10 µM [%]
1,COc1ccccc1COCC(O)CN(C)Cc1cccc(Cl)c1 (stereo not given),-1.28
2,COc1ccc2c(ccn2CCC(=O)NCCCC(=O)O)c1,5.7
3,COC(=O)[C@@H](NC(=O)c1snnc1-c1ccc(OC)cc1)C(C)C,4.96
4,O=C(c1cnn2c1OCCC2)N1CCN(C(=O)C2CCCO2)CC1 (stereo not given),-6.19
5,CN(C)C(=O)N1CC(=O)NCC12CCN(C(=O)c1ccco1)C2 (stereo not given),-0.125
6,O=C1CC2(CCCCN2C(=O)c2ccoc2)CN1Cc1ccccc1 (stereo not given),6.35
7,C[C@@H]1C[C@H]2CN(S(=O)(=O)c3ccc(F)cc3)C[C@H]2O1,3.26
8,O=C([C@H]1COC[C@H]2CN(CC3CCC3)C[C@H]21)N1CCOCC1,17.3
9,Cc1cc(CN2C[C@@H]3COC[C@]3(c3nnc(C)o3)C2)no1,-2.11
10,CC(C)n1cnc(C2CN(C)c3ccc(C(=O)NC4CCCC4)cc32)n1 (stereo not given),10.4
11,O=C1[C@@H]2CCN(Cc3ccc(F)cc3)C[C@@H]2OCCN1c1cccnc1,8.82
12,CN1CC[C@]2(CN(Cc3cccs3)C[C@H]2c2ccccc2)C1=O,9.82
13,CCO[C@@H]1CCN(c2ccc(C)nn2)[C@@H]1Cc1cnn(C)c1,2.2
14,COCC1CC2(CCNCC2)CN1c1ncccn1 (stereo not given),7.51
15,Cc1ncsc1CN1C[C@@H](OCC2CC2)[C@H]2OCCC[C@H]21,-9.76
16,CCNC(=O)c1nc2c(s1)CCCN2S(C)(=O)=O,-12.6
17,Cc1cc(C)n(CCNCc2cc(-c3ccc(Cl)cc3)c[nH]c2=O)n1,-2.38
18,CC(C)C(=O)N1CCCC(Cc2ccccn2)C1 (stereo not given),-5.3
19,Cc1n[nH]c(C)c1-c1nccnc1CC1CCNC1 (stereo not given),-4.96
20,Cc1n[nH]c(C)c1S(=O)(=O)N1CCC(Oc2cnccn2)CC1,3.15
21,Cc1nc(-c2ccccc2C(=O)O)cc(C2CCN(C(C)C)C2)n1 (stereo not given),-13.1
22,CC(O)c1cn(Cc2ccc(Cl)cc2)nn1 (stereo not given),8.75

row,SMILES,cytotoxicity at 10 µM [%]
1,O=S(=O)(c1ccc(F)cc1Cl)N1CCCC1c1ccncc1 (stereo not given),-7.95
2,CCOc1cccc(CNC(=O)NC2CC=CC2)c1OC(F)F,-49.1
3,Cc1ccc(Cl)c(NC(=O)NC2(C)CCOC2)c1 (stereo not given),-46.7
4,Cc1ccc(NC2CCN(C(=O)CCC3CCCO3)CC2)nn1 (stereo not given),-1.2
5,CCOc1c(F)cccc1C(=O)N(C)CCc1ccccn1,18.6
6,O=C(C(c1ccccc1)S(=O)(=O)c1ccccn1)N1CCCCC1 (stereo not given),5.7
7,CCOc1ccc(CN(C)C(=O)c2nc(N3CCCC3)ncc2Cl)cc1,-33
8,CC(C)c1ncc(C(=O)N(C)c2ccc(Br)cn2)s1,9.12
9,CCC(CC)C(=O)NCc1c(C)nn(C)c1N1CCCN(C)CC1,0.295
10,CCOC(=O)C1CCCN(Cc2cc(C#N)n(C)c2C)C1 (stereo not given),0.0308
11,O=C(COC1CCCC1)N1CCCC1c1noc(C2CC2)n1 (stereo not given),11
12,Cc1ccc(CN(C(=O)NCc2nnc3n2CCCCC3)C2CC2)o1,9.35
13,Cc1ccc(NCCNC(=O)c2cc(CC(C)C)n[nH]2)nn1,0.37
14,Cc1cc(NCCNS(=O)(=O)c2cccc(Cl)c2)nc(C)n1,2.9
15,O=C(c1[nH]nc(C2CC2)c1Cl)N1CCN(C2CC2)C(=O)C1,-4.81
16,COc1ncccc1NC(=O)NC(C)(C)c1ncc(C)s1,-9.44
17,Cc1cc(C(=O)N2CCCC(N3CCCCCC3)C2)nn1C(C)(C)C (stereo not given),-4.4
18,Cc1ccc2cc(C(=O)N3CCN(C(=O)c4ccoc4)CC3)[nH]c2c1,-43.6
19,CSC(C)C(=O)NS(=O)(=O)c1ccc(F)c(C(F)(F)F)c1 (stereo not given),-6.52
20,CC(Cn1cccn1)NC(=O)NCCCN1CCc2ccccc21 (stereo not given),-0.449
21,Cc1cc(CN2CCN(C(=O)NCCCc3cn[nH]c3C)CC2)on1,-13.2
22,Cn1cc(NC(=O)NC2CCCN(c3ccccc3Cl)C2=O)cn1 (stereo not given),-41.8

row,SMILES,cytotoxicity at 10 µM [%]
1,CCc1nnsc1C(=O)N(C)Cc1ccc(C)o1,-46.5
2,CC1COCCN1C(=O)NCCCn1ccnc1 (stereo not given),-44.9
3,COCC1CN(S(=O)(=O)c2cccs2)Cc2ncnn2C1 (stereo not given),-120
4,CS(=O)(=O)N1C[C@@H]2COC[C@]2(C(=O)NCCc2cccs2)C1,-110
5,C[C@H](O)CNc1cc(-c2cn[nH]c2)ncn1,-15.6
6,O=C(NCCN1CCOC1=O)c1cnc(-c2cccnc2)nc1,0.611
7,CSC(C)CCN1CCCn2nc(CNC(=O)C3CCC3)cc2C1 (stereo not given),0.812
8,O=C(O)c1cc(-c2cc[nH]n2)cc(S(=O)(=O)N2CCCCCC2)c1,-4.88
9,CCc1ncc(C(=O)N2C[C@@H](C)O[C@@H](C)C2)cn1,-4.34
10,COc1ccc(C(C(=O)O)N(C)CCN2CCCC2)cc1F (stereo not given),1.38
11,O=C(CN1CCOC1=O)N1CCC2(CCc3ccccc32)CC1,-15.8
12,CN(C)C(=O)NCC(=O)N1CCCC2(CCC(=O)N(CC3CC3)C2)C1 (stereo not given),-8.38
13,Cn1c(=O)oc2ccc(NC(=O)N3CCSCC3)cc21,2.58
14,Cc1ccc(CN2CCN(Cc3nccn3C)[C@H]3CS(=O)(=O)C[C@H]32)o1,-3.65
15,N[C@@H]1CC[C@@H](NC(=O)c2ccccc2OC(F)(F)C(F)F)C1,-4.85
16,Cc1cc(NCCSc2nccn2C)n2nc(C)c(C)c2n1,9.75
17,COc1ccc(N2CCN(C[C@@H](C)CO)CC2=O)cc1,1.99
18,CCn1c(CN(C)C)nnc1C1CCN(Cc2cccc(F)c2F)CC1,1.49
19,CCCSCC(=O)N1CCCC(c2nccn2Cc2ccncc2)C1 (stereo not given),4.69
20,COc1ccccc1C1CNC(=O)c2nc(-c3cn(C)nc3C)[nH]c2C1 (stereo not given),-1.07
21,Nc1ncc(CN2C[C@H](C3CC3)[C@@H](N)C2)cn1,-44.6
22,CN(C)Cc1nnc(C2CCCN(Cc3ccc(Cl)s3)C2)n1C (stereo not given),-11.1

row,SMILES,cytotoxicity at 10 µM [%]
1,CCOCCOc1ccccc1C(=O)N1C[C@H](C2CC2)[C@@H](N)C1,-0.332
2,CC(NCc1cc(O)c2cccc(F)c2n1)c1ccccc1O (stereo not given),4.28
3,CCc1nnc(CNC(=O)CCCN2CCCCC2)s1,-15.4
4,COc1cccc(CN2CCN(Cc3ccc4nonc4c3)CC2=O)c1,-1.98
5,OC1CCN(C2CCN(Cc3cnc(-c4cccs4)nc3)CC2)CC1,-9.77
6,Cc1c(CNC(=O)C2CCCCCN2C)oc2ccccc12 (stereo not given),11.4
7,CSCCCNC(=O)c1coc(Cn2cnc3ccccc32)n1,-6.33
8,CCC1CN(C(=O)c2ccc(=O)[nH]n2)CCC(=O)N1Cc1ccccc1 (stereo not given),10.4
9,CCCNC(=O)c1cc(OC)c(OC)cc1N(C)S(C)(=O)=O,-5.18
10,Cc1cc(=O)n(CC(=O)Nc2ccc(Cl)cc2)nc1C,-1.74
11,Cc1ccccc1CN1CC[C@@]2(O)CCN(C(=O)C3CCC3)C[C@H]2C1,27.9
12,OC1CCN(C2CCN(Cc3cccc(Cn4cccn4)c3)CC2)CC1,-1.47
13,CC(C)(C)n1cc(C2=CCN(CCNC(N)=O)CC2)cn1,-3.51
14,CNC(=O)CC1CCN(Cc2nc(-c3ccc(SC)cc3)oc2C)CC1,-8.97
15,Cc1nc(C)n(C2CCCN(C(=O)COc3ccccc3)C2)n1 (stereo not given),-2.51
16,Cc1ccccc1-n1c(C)cc(C(=O)N2CCn3c(C)nnc3C2)c1C,-8.51
17,O=C(CCc1ccco1)Nc1cc(C(F)(F)F)c[nH]c1=O,13.9
18,CCC1CCCCN1Cc1nc2c(cnn2C)c(=O)[nH]1 (stereo not given),-3.18
19,COc1ccccc1C(=O)NS(=O)(=O)c1cccc(C#N)c1,-6.52
20,O=S(=O)(NCc1ccccc1Cn1cncn1)N1CCCCC1,2.6
21,Cc1nn(C)c(Cl)c1C1CCCN1C(=O)c1cnccn1 (stereo not given),-4.73
22,O=C(CCNC(=O)c1ccoc1)Nc1cc(F)ccc1F,-12.8

row,SMILES,cytotoxicity at 10 µM [%]
1,CC(C)c1nc(CC(=O)N2CCCC(n3cncn3)C2)cs1 (stereo not given),-8.24
2,Cc1ccc(C(=O)N2CCN(CC(O)c3ccc(F)cc3)CC2)s1 (stereo not given),-8.93
3,CNS(=O)(=O)CCCN1CCCC1c1cc(C)on1 (stereo not given),-6.31
4,Cc1cnn(CC2CCCN2C(=O)Cc2n[nH]c3ccccc23)c1 (stereo not given),-9.16
5,COc1ccccc1C(=O)N1CCCC1Cn1cc(C)cn1 (stereo not given),-6.49
6,Cc1nc(NCc2cccc(F)c2)cc(C2CCNCC2)n1,2.79
7,COCCN1CCOCC12CCN(C(=O)Cc1cccs1)CC2,10.8
8,COc1ccc(CN2CCc3ncnc(C4CCOC4)c3CC2)cc1 (stereo not given),-9.25
9,O=S(=O)(C1CC1)N1CCC2(CCCN(Cc3ccccn3)C2)C1 (stereo not given),-0.336
10,Cn1nc(COc2cncnc2)c2c1CCN(Cc1ccccn1)C2,9.67
11,CC(=O)N1CCn2c(-c3cccc(F)c3)cnc2C12CCNCC2,4.98
12,c1ccc(CN2CCCn3nnc(COc4ccccn4)c3C2)nc1,8.43
13,COc1ncc(C2(O)CCN(Cc3cc(F)ccc3F)CC2)c(OC)n1,-16.1
14,COc1ccc(S(=O)(=O)NCC(N)c2ccccc2)c(C)c1 (stereo not given),0.0381
15,CC(C)N(C)[C@@H]1CCN(Cc2nccs2)[C@H]1Cc1ccncc1,-2.75
16,O=C1C[C@H]2[C@@H](CCN2C(=O)Cc2cccs2)N1Cc1cccnc1,7.48
17,FC(F)Oc1ccc(CNCc2cc(Cl)c3c(c2)OCO3)cc1,2.63
18,CN1CCc2c(c(COc3cncnc3)nn2CC2CC2)C1,8.61
19,O=C1CC2(CCN(CC3CC3)C2)CN1c1ccc2c(c1)OCO2 (stereo not given),-2.47
20,CNC(=O)[C@@H]1C[C@H]2CN(c3ncccn3)C[C@H]2N1C(C)C,9.72
21,CCOCC1CN(C(=O)COc2ccccc2C)Cc2ncn(C)c21 (stereo not given),0.78
22,CN(C)[C@@H]1CN(C(=O)Cc2cccs2)[C@@H]2CCCO[C@H]12,5.93
